From PubChem BioAssay
RAD52 anneal inh – RAD52 (human) annealing inhibition | recombinant RAD52 DNA annealing, FRET fluorescence | inhibition, % at 18.7 µM | 360,000 tested, 0.46% active | AID 651710;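 active = every replicate showing at least 50% inhibition; inconclusive = mean inhibition at least 50% but not in every replicate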
Ecoli rRNA inh – inhibits bacterial ribosomal RNA function over humanized ribosomes. GFP signal change (wild-type ribosome), % (concentration not given with the values). 350,000 tested, 1.6% active. E. coli WT GFP vs humanized-ribosome RFP mutants, fluorescence, 24 h; stronger effect = lower value; DMSO median 0, no signal -100;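 active = significant combined selectivity score with lowered wild-type GFP, culture density cut under 30%, mutant RFP and density less affected; inactive = any of these conditions unmet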
E-sel inducer – induces E-selectin expression in human endothelial cells; HUVEC E-selectin immunofluorescence imaging; normalized: neutral wells 0, TNF-alpha wells 100; activation, % at 7.58 µM; 260,000 tested, 0.37% active; AID 686992;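 active = mean E-selectin-positive cell signal at least 10% of the positive control, reached in at least 60% of replicates, without over 20% cell loss; inconclusive = no rule given, readout overlaps actives, possibly toxicity-flagged; inactive = the rest, including those meeting only one limit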
Target sequence (P16581 whole entry, looked up): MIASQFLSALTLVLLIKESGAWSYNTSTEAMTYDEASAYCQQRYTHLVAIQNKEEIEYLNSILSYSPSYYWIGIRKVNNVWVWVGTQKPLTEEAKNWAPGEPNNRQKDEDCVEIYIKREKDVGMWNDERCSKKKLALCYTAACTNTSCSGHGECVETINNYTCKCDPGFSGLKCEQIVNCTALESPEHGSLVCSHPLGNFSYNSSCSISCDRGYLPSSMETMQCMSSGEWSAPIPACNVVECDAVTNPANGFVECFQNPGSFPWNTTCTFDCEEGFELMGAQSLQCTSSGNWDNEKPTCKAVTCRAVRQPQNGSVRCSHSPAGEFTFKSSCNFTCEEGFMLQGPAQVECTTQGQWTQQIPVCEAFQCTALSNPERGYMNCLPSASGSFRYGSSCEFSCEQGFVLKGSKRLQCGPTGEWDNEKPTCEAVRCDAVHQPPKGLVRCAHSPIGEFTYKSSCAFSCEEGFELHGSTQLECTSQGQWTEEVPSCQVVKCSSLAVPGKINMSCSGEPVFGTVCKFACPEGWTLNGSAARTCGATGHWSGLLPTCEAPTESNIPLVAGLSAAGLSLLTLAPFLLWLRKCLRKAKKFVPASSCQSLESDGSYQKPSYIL
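Assay system: HUVEC, human umbilical vein endothelial cells / Amount: 3,000 HUVEC/well / Controls: TNF-alpha positive control, DMSO neutral control / Compound dosing: single concentration / Medium: EGM-2 over gelatin coat / Evaluation: percent E-selectin-positive cells / Signal: immunofluorescence imaging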
RAD54 branch – RAD54 (human) branch migration inhibition; RAD54 Holliday junction branch migration, FAM/BHQ fluorescence; inhibition, % at 10.4 µM; 360,000 tested, 0.14% active; AID 602329;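 active = mean normalized replicate activity at least 40 and at least half of replicates scoring 40 or more; inconclusive = only one of the two criteria met; inactive = mean below 40 and under half of replicates reaching 40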;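 note: 0% = median of neutral control wells and 100% = median of positive control wells; inhibitors cause a drop in the FAM fluorescence signal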
INS-1E GSIS act – primary screen for activators of insulin secretion dependent on glucose, INS-1E cells, GLuc reporter luminescence | INS-1E GLuc reporter insulin secretion, 2-3 h | 370,000 tested, 0.61% active | activation, % at 16.6 µM;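 active = lowest replicate activation of at least 40%, so every replicate reaches that level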;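 note: 0% = median of neutral control wells and 100% = median of IBMX positive control wells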
AF4-AF9 inh – blocks AF4 peptide binding to human AF9 | P42568 | AlphaScreen, biotin-AF4 peptide binding to FLAG-AF9 | inhibition, % at 10 µM | 350,000 tested, 0.47% active;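 active = every replicate reaching a set inhibition limit, whatever the replicate mean, cut at about 25% in these data; inconclusive = mean inhibition reaches that limit but some replicates miss it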;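 note: 0% = plate neutral control median and 100% = total signal loss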
An asterisk follows results filed as active; u = inconclusive; x = not tested or not shown; ! = not confirmed by another sample. An excerpt weighted towards active compounds, which were near 2.6% of everything screened.

SMILES	RAD52 anneal inh	Ecoli rRNA inh	E-sel inducer	RAD54 branch	INS-1E GSIS act	AF4-AF9 inh
NCC[C@H]1CC[C@@H](NC(=O)CCN2CCCCC2)[C@H](CO)O1	6	3	0	-7	-2	59*
CNc1nc(OCC#N)nc(N2CCCCC2)n1	-17	12	x	x	44*	-3
CC(C)C(=O)Nc1ccc2c(c1)C(=O)N(C)[C@H]1CC[C@@H](CC(=O)NCc3cccc(F)c3)O[C@@H]1CO2	x	-1	0	-3	5	x
Cc1ccc(OCCOc2cccc3ccc(C)nc23)c([N+](=O)[O-])c1	-6	-21*	2	-2	5	3
Cc1cccc(C)c1Nc1c(-c2ccc(N3CCOCC3)cc2)nc2ncccn12	-33	-25*	0	-1	-5	16
CCC(=O)N1C[C@@H](C)[C@@H](OC)CN(C)C(=O)c2cc(NS(=O)(=O)CC)ccc2OC[C@H]1C	4	0	0	-11	-4	-1
O=c1[nH]c2cc3ccccc3cc2nc1-c1nnnn1C1CCCC1	-85	-9	0	x	7	4
C/C(=N/NC(=O)c1ccc(Br)o1)c1cccc(NC(=O)c2ccc(C)o2)c1	x	x	0	7	-4	x
Cc1ccc(NC(=O)c2ccc(NCCN)c([N+](=O)[O-])c2)cc1	18	10	x	x	0	0
Cc1ccc(S(=O)(=O)N(C)C[C@@H]2Oc3ncc(Br)cc3C(=O)N([C@@H](C)CO)C[C@H]2C)cc1	0	-3	0	8	-1	0
O=C(c1cccc(Cl)c1)C1CCCN(C(=O)c2ccc3c(c2)OCO3)C1 (centres undefined)	-5	-11	x	7	-16	31*
COc1ccc(C#Cc2ccc3c(c2)O[C@@H](CN(C)C(=O)Nc2cccc(OC)c2)[C@H](C)CN([C@@H](C)CO)S3(=O)=O)cc1	-40	20	35*	-5	-18	-1
C[C@@H]1CN([C@H](C)CO)C(=O)c2cc(NC(=O)Nc3ccc(F)cc3)ccc2O[C@@H](C)CCCCO[C@H]1CN(C)C(=O)NC1CCCCC1	-2	4	x	-1	-21	3
CO[C@H]1CN(C)C(=O)c2ccc(NC(=O)C3CC3)cc2OC[C@H](C)N(C(=O)NC(C)C)C[C@@H]1C	-1	2	0	3	3	-2
O=C(NCCc1ccccc1)c1ccc([N+](=O)[O-])cc1	x	x	x	5	x	x
COc1ccc(NC(=O)N(C)C[C@H]2Oc3c(NC(=O)Nc4ccc5c(c4)OCO5)cccc3C(=O)N([C@@H](C)CO)C[C@H]2C)cc1	-5	-3	x	-3	-23	12
N#C/C(=N\Nc1ccc(Cl)cc1)C(N)=S	-8	-52	72*	-12	-47	5
C[C@@H]1CCCCO[C@@H](CN(C)C(=O)Nc2ccc(F)cc2)[C@@H](C)CN([C@@H](C)CO)C(=O)c2cc(NC(=O)Cc3ccccc3)ccc2O1	-14	3	0	x	-7	-2
Cc1noc(C)c1NC(=O)N(C)C[C@H]1OCCCC[C@@H](C)Oc2ccc(NC(=O)Nc3ccc4c(c3)OCO4)cc2C(=O)N([C@H](C)CO)C[C@@H]1C	7	4	0	1	9	-1
COc1cccc(CSc2nnc(CSc3nc4nc(C)cc(C)n4n3)s2)c1	-21	-29*	x	-6	-8	-41
CCn1c(=O)c([N+](=O)[O-])c(N2CCN(Cc3ccc4c(c3)OCO4)CC2)c2ccccc21	-16	-24*	4	x	x	7
Cc1ccc(/C=C2\SC(=S)N(CCCC(=O)N3CCOCC3)C2=O)cc1	2	-26*	0	8	-25	6
S=C(NCCc1ccccc1)Nc1cccc2cnccc12	-10	-27*	15	2	-27	2
COc1ccc(S(=O)(=O)N[C@H]2C=C[C@H](CC(=O)NCCc3ccncc3)O[C@H]2CO)cc1	-1	-1	0	0	11	-2
Cc1cc(C)c(C)c(S(=O)(=O)N2CCN(CC(=O)Nc3ccc([N+](=O)[O-])cc3)CC2)c1C	x	x	0	x	122*	x
SMILES	RAD52 anneal inh	Ecoli rRNA inh	E-sel inducer	RAD54 branch	INS-1E GSIS act	AF4-AF9 inh
Cc1c(-c2cccc(Cl)c2)nc2ccccc2c1C(=O)NC1CC1	-26	4	0	-6	99*	0
Cc1cccc(C)c1OCc1n[nH]c(=S)n1-c1ccccc1	0	-29*	2	2	9	-1
COc1cccc(-c2sc3ccc(OC)cc3c2C#CC2(O)CCCCC2)c1	-10	8	0	-5	x	1
Cc1ccc(NC(=O)C2=CC(c3cccs3)=NS(=O)(=O)N2C)cc1	-8	-2	x	-11	x	2
Cc1ccc(NS(=O)(=O)c2ccc3c(c2)NC(=O)CCS3)c(Cl)c1	-5	-1	x	-9	-5	1
O=C(C1CC1)N1C[C@H]2[C@@H](c3ccccc31)[C@H](CO)N2C(=O)Cc1ccccn1	-45	4	0	-14	-1	0
Brc1ccc2c(c1)-c1ccccc1C1=NCCN12	35	-40	3	81*	x	-4
COc1ccc(NC(=O)N(C)C[C@@H]2Oc3ccc(NC(=O)c4ccncc4)cc3CC(=O)N([C@H](C)CO)C[C@@H]2C)cc1	-6	6	226*	1	6	-5
C/C(N)=C(/C#N)C(=O)COC(=O)c1cc2c(s1)CCCC2	-14	-24	1	x	-22	-1
O=C(CCN1CCOCC1)c1ccc(N2CCCCC2)cc1	-12	-4	0	-2	51*	-31
O=C(Nc1cccc(Cl)c1)N1C[C@@H]2[C@H](c3ccccc31)[C@H](CO)N2Cc1cccnc1	-18	-29	0	7	-1	2
COc1cccc(-c2sc3ccc(OC)cc3c2-c2ccc(O)cc2)c1	-9	-10	0	0	-10	2
